Data from ChEMBL document CHEMBL4715720, “Synthetic strategy and antiviral evaluation of diamide containing heterocycles targeting dengue and yellow fever virus” (Eur J Med Chem, 2016).
pEC50: −log10 of the molar value.

Legend:
[1] = (§1) Selectivity index, ratio of CC50 for African green monkey Vero-B cells infected with Dengue virus serotype 2 assessed as inhibition of cell growth to EC50 for Dengue Virus serotype 2 infected in Vero-B cells assessed as inhibition of virus-induced cytopathogenic effect incubated for 7 days by methylene blue staining based visual analysis; assay type: toxicity; settings: read-out: Ratio CC50/EC50
[2] = as §1, with “Yellow fever” for “Dengue”, “virus” for “virus serotype 2”, “Yellow fever virus” for “Dengue Virus serotype 2”; assay type: toxicity; settings: read-out: Ratio CC50/EC50
[3] = Cytotoxicity against African green monkey Vero-B cells infected with Yellow fever virus assessed as inhibition of cell growth after 7 days by methylene blue staining based visual analysis; settings: chlorocebus aethiops, time 7 day
How it was run: (§2)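 Yellow fever virus was tested in Vero-B cells of the ATCC CCL-81 line. EC50 is the concentration giving 50% inhibition of virus-induced CPE. CC50 is the concentration giving 50% inhibition of cell growth. The original μg/mL data were converted to μM.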

[4] = system: dengue virus type 2; test: Antiviral activity against Dengue virus serotype 2 infected in Vero-B cells assessed as inhibition of virus-induced cytopathogenic effect after 7 days by methylene blue staining based visual analysis; assay type: functional, organism-based; settings: 168 h
How it was run: (§3)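 Dengue virus serotype 2 was tested in green monkey kidney Vero-B cells from the ECACC line. EC50 is the concentration that inhibits virus-induced CPE by 50%. CC50 is the concentration that inhibits cell growth by 50%. Values were first obtained in μg/mL and then recalculated to μM.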

[5] = Cytotoxicity against African green monkey Vero-B cells infected with Dengue virus serotype 2 assessed as inhibition of cell growth after 7 days by methylene blue staining based visual analysis; settings: chlorocebus aethiops, time 7 day; how it was run: as §3
[6] = system: Yellow fever virus; test: Antiviral activity against Yellow fever virus infected in Vero-B cells assessed as inhibition of virus-induced cytopathogenic effect after 7 days by methylene blue staining based visual analysis; assay type: functional, organism-based; settings: 168 h; how it was run: as §2

Row | SMILES | selectivity ratio at 168 h [1] | selectivity ratio at 168 h [2] | further results
1 | Cc1ccc(NC(=O)c2nccnc2C(=O)Nc2ccc(C)cc2-c2cccs2)cc1 | > 235 |  | 
2 | Cc1ccc(NC(=O)c2nccnc2C(=O)Nc2ccc(F)cc2)c(-c2cccs2)c1 |  | 5 | 
3 | O=C(NCc1ccccc1-c1ccsc1)c1ccccc1C(=O)Nc1ccc(F)cc1 | 17 | 53 | CC50 at 168 h [3]: 75 µM; pEC50 [4]: 5.52; CC50 at 168 h [5]: 50 µM; pEC50 [6]: 5.85
4 | Cc1ccc(NC(=O)c2nccnc2C(=O)Nc2ccccc2-c2cc(C)n[nH]2)cc1 |  | > 34 | 
5 | Cc1ccc(NC(=O)c2nccnc2C(=O)Nc2ccc(C)cc2-c2ccsc2)cc1 | > 29 |  | 
6 | Cc1ccc(NC(=O)c2nccnc2C(=O)Nc2ccc(C)cc2-c2cc(C)n[nH]2)cc1 | > 235 |  | 
7 | Cc1ccc(NC(=O)c2ccccc2C(=O)Nc2ccc(C)cc2-c2ccsc2)cc1 | 41 |  | 
8 | Cc1ccc(NC(=O)c2ccccc2C(=O)Nc2ccc(F)cc2)c(-c2cc(C)n[nH]2)c1 | > 235 |  | 
